Experimental data: ChEMBL document CHEMBL4673192, “Structure-activity relationship studies on 2,5,6-trisubstituted benzimidazoles targeting Mtb-FtsZ as antitubercular agents” (RSC Med Chem, 2021)
Converted amounts (≈) assume the structure as drawn.

Key:
[1] = system: Mycobacterium tuberculosis; test: Antitubercular activity against mid logarithmic stage Mycobacterium tuberculosis H37Rv incubated for 6 days by alamar blue assay; format: functional; conditions: 144 h, time 6 day
In short: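 Protocol B: the mid-log H37Rv culture (OD580 0.4) was diluted 1:100 and mixed with an equal volume of serially diluted compound (DMSO). After 6 days at 37 °C, Alamar blue plus 20% Tween 80 was added. Plates were read 24 h later at 570 nm against a 600 nm reference. Untreated inoculum wells gave the survival-inhibition curve, and rifampicin served as positive control.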

[2] = system: Mycobacterium tuberculosis; test: Antitubercular activity against Mycobacterium tuberculosis H37Rv incubated for 6 days by alamar blue assay; format: functional; conditions: 144 h, time 6 day
In short: (§1)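 MABA (protocol A): Mtb H37Rv grown in 7H9 with 10% OADC and 0.05% Tween-80 and used at mid-log phase. Compounds from DMSO stocks were serially diluted 2-fold, and the inoculum was set to OD600 0.005. Plates were incubated 6 days at 37 °C, then Alamar Blue was added for a further 24 h. MIC is the lowest concentration (μg mL−1) preventing the colour change.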

[3] = system: Mycobacterium tuberculosis; test: Antitubercular activity against Mycobacterium tuberculosis H37Rv infected in immune compromised GKO mouse assessed as spleen log CFU reduction; format: functional
[4] = system: Mycobacterium tuberculosis; test: Antitubercular activity against Mycobacterium tuberculosis H37Rv infected in immune compromised GKO mouse assessed as lung log CFU reduction; format: functional
[5] = system: Mycobacterium tuberculosis; test: Antitubercular activity against Mycobacterium tuberculosis H37Rv by microplate alamar blue assay; format: functional; in short: as §1
[6] = Cytotoxicity against human HepG2 cells assessed as reduction in cell viability at 20 uM incubated for 72 hrs by MTT assay relative to control; format: cell-based; conditions: read-out: INH
In short: (§2)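 MTT assay: cells were seeded at 2500/well and attached overnight to 70–90% confluency (HepG2 in RPMI-1640, WI-38 in DMEM, each with 10% FBS). Compound was given at 20 μM final with 0.5% DMSO for 72 h. MTT was applied for 4 h in the dark and the formazan dissolved in DMSO, with OD read at 570 nm. % inhibition is relative to the DMSO control, mean of triplicate.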

[7] = Cytotoxicity against human WI-38 cells assessed as reduction in cell viability at 20 uM incubated for 72 hrs by MTT assay relative to control; format: cell-based; conditions: read-out: INH; in short: as §2
[8] = system: WI-38; test: Cytotoxicity against human WI-38 cells assessed as reduction in cell viability incubated for 72 hrs by MTT assay; format: cell-based; conditions: WI-38, 72 h
[9] = Therapeutic index, ratio of IC50 for human WI-38 cells to MIC for Mycobacterium tuberculosis H37Rv; format: toxicity; conditions: read-out: TI

Structure (SMILES) | MIC99 [2] | also measured
CCCCOC(=O)Nc1cc2nc(C3CCCCC3)[nH]c2cc1N(C)C | 0.06 µg/mL (≈ 0.167 µM) | MIC99 [1]: 0.008 µg/mL (≈ 0.0223 µM)
CN(C)c1cc2[nH]c(C3CCCCC3)nc2cc1NC(=O)c1ccc(C(F)(F)F)cc1F | – | Activity [3]: 3.9 log10CFU; Activity [4]: 5.7 log10CFU; MIC [5]: 0.16 µg/mL (≈ 0.357 µM)
CN(C)c1cc2[nH]c(C3CCCCC3)nc2cc1NC(=O)c1ccc(OC(F)(F)F)cc1F | 0.16 µg/mL (≈ 0.344 µM) | MIC99 [1]: 0.019 µg/mL (≈ 0.0409 µM); cytotoxicity at 72 h, 20 µM [6]: 57%; cytotoxicity at 72 h, 20 µM [7]: 78%; Activity [3]: 3.9 log10CFU; Activity [4]: 5.7 log10CFU; MIC [5]: 0.16 µg/mL (≈ 0.344 µM)
CCCCOC(=O)Nc1cc2nc(CN3CCOCC3)[nH]c2cc1N(C)C | 2.4 µg/mL (≈ 6.39 µM) | MIC99 [1]: 1.6 µg/mL (≈ 4.26 µM)
Cc1ccc(C(=O)Nc2cc3nc(C4CCCC4)[nH]c3cc2N(C)C)cc1 | 0.625 µg/mL (≈ 1.72 µM) | –
COc1ccc(CC(=O)Nc2cc3nc(CN(C)c4ccccc4)[nH]c3cc2N(C)C)cc1 | > 10 µg/mL | –
CCCCOC(=O)Nc1cc2nc(CN(C)c3ccccc3)[nH]c2cc1N(C)C | 0.16 µg/mL (≈ 0.405 µM) | –
COc1ccc(C(=O)Nc2cc3nc(Cc4ccccc4)[nH]c3cc2N(C)C)cc1 | 1.25 µg/mL (≈ 3.12 µM) | –
Cc1ccc(C(=O)Nc2cc3nc(Cc4ccccc4)[nH]c3cc2N(C)C)cc1 | 1.56 µg/mL (≈ 4.06 µM) | –
CN(C)c1cc2[nH]c(C3CCCC3)nc2cc1NC(=O)c1ccccc1 | 1.56 µg/mL (≈ 4.48 µM) | –
CCCCOC(=O)Nc1cc2nc(SCC3CCCCC3)[nH]c2cc1N(C)C | 0.015 µg/mL (≈ 0.0371 µM) | IC50 [8]: 20 µM; MIC99 [1]: 0.0039 µg/mL (≈ 0.00964 µM); selectivity ratio [9]: > 100; cytotoxicity at 72 h, 20 µM [6]: 0%; cytotoxicity at 72 h, 20 µM [7]: 52%
CN(C)c1cc2[nH]c(Cc3ccccc3)nc2cc1NC(=O)c1ccc(F)cc1 | 0.63 µg/mL (≈ 1.62 µM) | –
CCC(CC)c1nc2cc(NC(=O)c3ccc(OC)c(OC)c3)c(N(C)C)cc2[nH]1 | 12.5 µg/mL (≈ 30.4 µM) | –
CCCCOC(=O)Nc1cc2nc(C3CCOCC3)[nH]c2cc1N(C)C | > 2.5 µg/mL | –
CN(C)c1cc2[nH]c(C3CCOCC3)nc2cc1NC(=O)c1ccc(OC(F)(F)F)cc1F | 10 µg/mL (≈ 21.4 µM) | –
CCC(CC)c1nc2cc(NC(=O)c3ccc(OC(F)(F)F)cc3)c(N(C)C)cc2[nH]1 | 0.31 µg/mL (≈ 0.714 µM) | –
CCC(CC)c1nc2cc(NC(=O)c3ccccc3)c(N(C)C)cc2[nH]1 | 1.56 µg/mL (≈ 4.45 µM) | –
CN(C)c1cc2[nH]c(Cc3ccccc3)nc2cc1NC(=O)C(C)(C)C | > 10 µg/mL | –
CN(C)c1cc2[nH]c(C3CCCC3)nc2cc1NC(=O)c1ccc(F)cc1F | 0.625 µg/mL (≈ 1.63 µM) | –

Structure (SMILES) | MIC99 [2] | also measured
CCC(CC)C(=O)Nc1cc2nc(C3CCCC3)[nH]c2cc1N(C)C | > 50 µg/mL | –
CCCCOC(=O)Nc1cc2nc(C(CC)CC)[nH]c2cc1N(C)C | 0.078 µg/mL (≈ 0.225 µM) | cytotoxicity at 72 h, 20 µM [6]: 32%; cytotoxicity at 72 h, 20 µM [7]: 77%
CCCc1ccc(C(=O)Nc2cc3nc(CN(C)c4ccccc4)[nH]c3cc2N(C)C)cc1 | 5 µg/mL (≈ 11.3 µM) | –
CCC(CC)c1nc2cc(NC(=O)c3ccc(C)cc3)c(N(C)C)cc2[nH]1 | 0.5 µg/mL (≈ 1.37 µM) | –
CCCCOC(=O)Nc1cc2nc(SCC)[nH]c2cc1N(C)C | 1.2 µg/mL (≈ 3.57 µM) | MIC99 [1]: 0.16 µg/mL (≈ 0.476 µM)
CN(C)c1cc2[nH]c(C3CCCC3)nc2cc1NC(=O)C1CCC1 | > 10 µg/mL | –
CCC(CC)c1nc2cc(NC(=O)c3ccccc3OC)c(N(C)C)cc2[nH]1 | 1.56 µg/mL (≈ 4.1 µM) | –
CN(C)c1cc2[nH]c(C3CCCC3)nc2cc1NC(=O)C(C)(C)C | 50 µg/mL (≈ 152 µM) | –
CCCCOC(=O)Nc1cc2nc(SC3CCCCC3)[nH]c2cc1N(C)C | – | MIC99 [1]: < 0.0081 µg/mL; cytotoxicity at 72 h, 20 µM [6]: 50%; cytotoxicity at 72 h, 20 µM [7]: 87%
CCC(CC)C(=O)Nc1cc2nc(Cc3ccccc3)[nH]c2cc1N(C)C | > 10 µg/mL | –
CCCCOC(=O)Nc1cc2nc(SCc3ccccc3)[nH]c2cc1N(C)C | 0.31 µg/mL (≈ 0.778 µM) | –
CCCCOC(=O)Nc1cc2nc(SC)[nH]c2cc1N(C)C | 9.6 µg/mL (≈ 29.8 µM) | MIC99 [1]: 1.28 µg/mL (≈ 3.97 µM)
CN(C)c1cc2[nH]c(Cc3ccccc3)nc2cc1NC(=O)c1ccccc1 | 1.25 µg/mL (≈ 3.37 µM) | –
CN(C)c1cc2[nH]c(CN(C)c3ccccc3)nc2cc1NC(=O)c1ccc(C(C)(C)C)cc1 | 2.5 µg/mL (≈ 5.49 µM) | –
CC(C)c1nc2cc(NC(=O)c3ccc(C(C)(C)C)cc3)c(N(C)C)cc2[nH]1 | 0.78 µg/mL (≈ 2.06 µM) | –
CN(C)c1cc2[nH]c(Cc3ccccc3)nc2cc1NC(=O)c1ccc(F)cc1F | 0.63 µg/mL (≈ 1.55 µM) | –
CCCCOC(=O)Nc1cc2nc(CN3CCCC3)[nH]c2cc1N(C)C | 2.4 µg/mL (≈ 6.68 µM) | MIC99 [1]: 1.6 µg/mL (≈ 4.45 µM)
CCCCOC(=O)Nc1cc2nc(C(C)C)[nH]c2cc1N(C)C | 1.25 µg/mL (≈ 3.93 µM) | –
CCC(CC)c1nc2cc(NC(=O)c3ccc(F)cc3)c(N(C)C)cc2[nH]1 | 0.78 µg/mL (≈ 2.12 µM) | –

Structure (SMILES) | MIC99 [2] | also measured
CN(C)c1cc2[nH]c(CN(C)c3ccccc3)nc2cc1NC(=O)c1ccc(OC(F)(F)F)cc1F | 0.29 µg/mL (≈ 0.578 µM) | MIC99 [1]: 0.19 µg/mL (≈ 0.379 µM); cytotoxicity at 72 h, 20 µM [6]: 30%; cytotoxicity at 72 h, 20 µM [7]: 59%
CN(C)c1cc2[nH]c(C3CCOCC3)nc2cc1NC(=O)c1ccc(OC(F)(F)F)cc1 | > 10 µg/mL | –
CN(C)c1cc2[nH]c(CN(C)c3ccccc3)nc2cc1NC(=O)c1ccc(F)cc1F | 1.25 µg/mL (≈ 2.87 µM) | –
CCCCOC(=O)Nc1cc2nc(Cc3ccccc3)[nH]c2cc1N(C)C | < 0.078 µg/mL | cytotoxicity at 72 h, 20 µM [6]: 80%; cytotoxicity at 72 h, 20 µM [7]: 93%
CCCCOC(=O)Nc1cc2nc(CN(CCC)CCC)[nH]c2cc1N(C)C | 0.16 µg/mL (≈ 0.411 µM) | cytotoxicity at 72 h, 20 µM [6]: 0%; cytotoxicity at 72 h, 20 µM [7]: 4%
CN(C)c1cc2[nH]c(C3CCCC3)nc2cc1NC(=O)c1ccc(F)cc1 | 0.78 µg/mL (≈ 2.13 µM) | –
CCCCOC(=O)Nc1cc2nc(-c3cccs3)[nH]c2cc1N(C)C | > 10 µg/mL | –
CCCCOC(=O)Nc1cc2nc(C3CCCC3)[nH]c2cc1N(C)C | 0.31 µg/mL (≈ 0.9 µM) | cytotoxicity at 72 h, 20 µM [6]: 42%; cytotoxicity at 72 h, 20 µM [7]: 86%
CCC(CC)c1nc2cc(NC(=O)c3ccc(F)cc3F)c(N(C)C)cc2[nH]1 | 0.71 µg/mL (≈ 1.84 µM) | –
CN(C)c1cc2[nH]c(C3CCCC3)nc2cc1NC(=O)c1ccc(OC(F)(F)F)cc1 | 1.56 µg/mL (≈ 3.61 µM) | –
CN(C)c1cc2[nH]c(C3CCCC3)nc2cc1NC(=O)c1ccc(C(C)(C)C)cc1 | 0.78 µg/mL (≈ 1.93 µM) | –
COc1ccccc1C(=O)Nc1cc2nc(C3CCCC3)[nH]c2cc1N(C)C | 12.5 µg/mL (≈ 33 µM) | –
CN(C)c1cc2[nH]c(Cc3ccccc3)nc2cc1NC(=O)c1ccc(C(C)(C)C)cc1 | 0.33 µg/mL (≈ 0.774 µM) | –
CCCCOC(=O)Nc1cc2nc(SC(C)C)[nH]c2cc1N(C)C | 0.31 µg/mL (≈ 0.884 µM) | –
Cc1ccc(C(=O)Nc2cc3nc(CN(C)c4ccccc4)[nH]c3cc2N(C)C)cc1 | 1.25 µg/mL (≈ 3.02 µM) | –
CCCCOC(=O)Nc1cc2nc(Sc3ccccc3)[nH]c2cc1N(C)C | 0.31 µg/mL (≈ 0.806 µM) | –
COc1ccc(C(=O)Nc2cc3nc(C4CCCC4)[nH]c3cc2N(C)C)cc1 | 1.25 µg/mL (≈ 3.3 µM) | –
CCCCOC(=O)Nc1cc2nc(CN3CCCCC3)[nH]c2cc1N(C)C | 0.14 µg/mL (≈ 0.375 µM) | MIC99 [1]: 0.09 µg/mL (≈ 0.241 µM); cytotoxicity at 72 h, 20 µM [6]: 0%; cytotoxicity at 72 h, 20 µM [7]: 60%
CN(C)c1cc2[nH]c(Cc3ccccc3)nc2cc1NC(=O)c1ccc(OC(F)(F)F)cc1 | 1.25 µg/mL (≈ 2.75 µM) | –
